In ChEMBL document CHEMBL4765310, “Discovery of 4-(3,5-dimethoxy-4-(((4-methoxyphenethyl)amino)methyl)phenoxy)-N-phenylaniline as a novel c-myc inhibitor against colorectal cancer in vitro and in vivo” (Eur J Med Chem, 2020):

Assays:
HT-29 = assay: Antiproliferative activity against human HT-29 cells assessed as inhibition of cell viability measured after 72 hrs by MTT assay; type: functional, cell-based; conditions: HT-29, 72 h
Outline: (§1)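 Cells kept at 37 °C, 5% CO₂ in RPMI 1640, L-15 or DMEM with 10% FBS and 1% penicillin-streptomycin. Plated at 2-4 × 10³ cells/well and dosed 24 h after plating. After 72 h exposure, MTT added for 2-4 h at 37 °C. Formazan dissolved in DMSO, absorbance read at 570 nm. IC50 is the mean of at least three independent experiments.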

[1] = Inhibition of dimerization of N-terminal His6-tagged human c-Myc bHLHZip domain (353 to 439 residues)/Max(151 residues) (unknown origin) expressed in Escherichia coli BL21DE3 measured after 1 hr by ELISA
Outline: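 Myc bHLHZip (5.5 μg/well) was coated at 4 °C for 24 h in PBS pH 7.0 buffer (EDTA, KCl, MgCl2, glycerol, NP40, DTT), then blocked with 3% BSA for 2 h at 37 °C. Detection used rabbit anti-c-Myc, HRP anti-rabbit and TMB, read at 450 nm.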

SW-620 = assay: Antiproliferative activity against human SW-620 cells assessed as inhibition of cell viability measured after 72 hrs by MTT assay; type: functional, cell-based; conditions: SW-620, 72 h; outline: as §1
HCT-15 = assay: Antiproliferative activity against human HCT-15 cells assessed as inhibition of cell viability measured after 72 hrs by MTT assay; type: functional, cell-based; conditions: HCT-15, 72 h; outline: as §1
DLD-1 = assay: Antiproliferative activity against human DLD-1 cells assessed as inhibition of cell viability measured after 72 hrs by MTT assay; type: functional, cell-based; conditions: DLD-1, 72 h; outline: as §1
HCT-116 = assay: Antiproliferative activity against human HCT-116 cells assessed as inhibition of cell viability measured after 72 hrs by MTT assay; type: functional, cell-based; conditions: HCT-116, 72 h; outline: as §1
Homo sapiens = organism: Homo sapiens; assay: Inhibition of dimerization of N-terminal His6-tagged human c-Myc bHLHZip domain (353 to 439 residues)/Max(151 residues) (unknown origin) expressed in Escherichia coli BL21DE3 assessed as inhibition of c-Myc/Max/DNA complex formation at 20 uM preincubated with c-Myc/Max for 1.5 hrs followed by incubation with DNA oligo for 0.5 hrs by EMSA analysis relative to control; conditions: time 2.0 hrs
Outline: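 Gel-shift used His-tagged Myc/Max complex (50 nM) with a biotinylated E-box duplex oligo (50 nM). Buffer was PBS pH 7.0 with 10 mM EDTA, 500 mM KCl, 30 mM MgCl2, 5% glycerol, 0.1% NP40, 1.5 mM DTT and 10% DMSO. Protein was preincubated with compound at 20 μM for 1.5 h at room temperature, then DNA was added for 0.5 h. Inhibition is relative to DMSO; three independent experiments.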

IC50 (HT-29) | IC50 [1] | IC50 (SW-620) | IC50 (HCT-15) | IC50 (DLD-1) | IC50 (HCT-116) | inhibition (Homo sapiens) | SMILES
> 20 µM | > 150 µM | > 20 µM | 6.43 µM | > 20 µM | > 20 µM |  | COc1cc(Oc2cccc(Nc3ccccc3)c2)cc(OC)c1CN1CCN(CCO)CC1
12.3 µM | > 150 µM | > 20 µM | 6.14 µM | > 20 µM | > 20 µM | 1.7% | COc1cc(Oc2cccc(Nc3ccccc3)c2)cc(OC)c1CNC1CC1
2.82 µM | 92 µM | 10 µM | 3.76 µM | 3.4 µM | 5.4 µM | 43.7% | COc1cc(Oc2cccc(Nc3ccccc3)c2)cc(OC)c1CNCCc1ccc(Cl)cc1
1.25 µM | 87 µM | 5.77 µM | 2.88 µM | 1.86 µM | 3.32 µM | 46.2% | COc1cc(Oc2cccc(Nc3ccccc3)c2)cc(OC)c1CNCCc1ccc(C)cc1
6.89 µM | 116 µM | 14.6 µM | 2.18 µM | 4.65 µM | 3.99 µM | 35.6% | COc1ccc(CCNCc2ccc(Oc3cccc(Nc4ccccc4)c3)cc2)cc1
2.33 µM | 78 µM | 3.93 µM | 1.29 µM | 2.35 µM | 4.02 µM | 60.8% | COc1cccc(CCNCc2c(OC)cc(Oc3cccc(Nc4ccccc4)c3)cc2OC)c1
3.35 µM | 123 µM | 6.34 µM | 4.85 µM | 3.74 µM | 3.31 µM | 25.7% | COc1cc(Oc2cccc(Nc3ccccc3)c2)cc(OC)c1CNCc1ccc(Cl)cc1
> 20 µM | > 150 µM | > 20 µM | 5.09 µM | > 20 µM | > 20 µM | 8.9% | CCN1CCN(Cc2c(OC)cc(Oc3cccc(Nc4ccccc4)c3)cc2OC)CC1
> 20 µM | > 150 µM | > 20 µM | > 20 µM | > 20 µM | > 20 µM |  | COc1cc(Oc2cccc(Nc3ccccc3)c2)cc(OC)c1CNC(C)C
> 20 µM | > 150 µM | > 20 µM | 15.6 µM | > 20 µM | 12.9 µM | 3.2% | COc1cc(Oc2cccc(Nc3ccccc3)c2)cc(OC)c1CN(C)C
> 20 µM | > 150 µM | > 20 µM | 8.97 µM | > 20 µM | > 20 µM | 6.1% | COc1cc(Oc2cccc(Nc3ccccc3)c2)cc(OC)c1CN(CCO)CCO
2.93 µM | 83 µM | 12.7 µM | 6.14 µM | 4.03 µM | 15.7 µM | 51.7% | COc1cc(Oc2cccc(Nc3ccccc3)c2)cc(OC)c1CNCCc1ccc(O)cc1
6.89 µM | 72 µM | 14.6 µM | 2.18 µM | 4.65 µM | 3.23 µM | 70.6% | COc1ccc(CCCNCc2c(OC)cc(Oc3ccc(Nc4ccccc4)cc3)cc2OC)cc1
3.53 µM | 147 µM | > 20 µM | 6.51 µM | 7.37 µM | > 20 µM | 12.6% | COc1cc(Oc2cccc(Nc3ccccc3)c2)cc(OC)c1CNC12CC3CC(CC(C3)C1)C2
8.5 µM | 105 µM | > 20 µM | 8.93 µM | 8.57 µM | > 20 µM | 42.1% | COc1cc(Oc2cccc(Nc3ccccc3)c2)cc(OC)c1CNCc1ccc2c(c1)OCO2
3.32 µM | 147 µM | 6.4 µM | 0.73 µM | 2.54 µM | 2.85 µM | 63.4% | COc1ccc(CCCNCc2c(OC)cc(Oc3cccc(Nc4ccccc4)c3)cc2OC)cc1

IC50 (HT-29) | IC50 [1] | IC50 (SW-620) | IC50 (HCT-15) | IC50 (DLD-1) | IC50 (HCT-116) | inhibition (Homo sapiens) | SMILES
2.18 µM | 123 µM | 7.94 µM | 3.43 µM | 2.69 µM | 3.36 µM | 31.8% | COc1cc(Oc2cccc(Nc3ccccc3)c2)cc(OC)c1CNCc1ccc(O)cc1
7.43 µM | > 150 µM | 15 µM | 8.93 µM | 11.9 µM | > 20 µM | 2.5% | CNCc1c(OC)cc(Oc2cccc(Nc3ccccc3)c2)cc1OC
2.75 µM | 107 µM | 11 µM | 3.35 µM | 5.92 µM | 3.11 µM | 42.3% | COc1ccc(CCNCc2ccc(Oc3cccc(Nc4ccccc4)c3)c(OC)c2)cc1
1.89 µM | 86 µM | 6.97 µM | 2.65 µM | 1.91 µM | 2.62 µM | 48.7% | COc1ccc(CNCc2c(OC)cc(Oc3cccc(Nc4ccccc4)c3)cc2OC)cc1
3.96 µM | > 150 µM | 11.9 µM | 5.09 µM | 6.01 µM | 18.2 µM | 10.2% | COc1cc(Oc2cccc(Nc3ccccc3)c2)cc(OC)c1CNCCNC(C)=O
3.88 µM | 119 µM | 11.8 µM | 5.4 µM | 6.08 µM | 13.8 µM | 32.4% | COc1cc(Oc2cccc(Nc3ccccc3)c2)cc(OC)c1CNCc1ccc(C)cc1
3.06 µM | 129 µM | 11.2 µM | 5.41 µM | 3.52 µM | 6.23 µM | 29.3% | COc1cc(Oc2cccc(Nc3ccccc3)c2)cc(OC)c1CNCc1ccc(Br)cc1
2.75 µM | 137 µM | 6.77 µM | 3.64 µM | 2.65 µM | 4.22 µM | 21.2% | COc1cc(Oc2cccc(Nc3ccccc3)c2)cc(OC)c1CNCc1ccc(F)cc1
3.34 µM | 125 µM | 7.49 µM | 5.02 µM | 5.22 µM | 4.07 µM | 26.4% | COc1cc(Oc2cccc(Nc3ccccc3)c2)cc(OC)c1CNCc1ccccc1
5.12 µM | 116 µM | 18.7 µM | 7.55 µM | 8.57 µM | > 20 µM | 30.5% | COc1cc(Oc2cccc(Nc3ccccc3)c2)cc(OC)c1CN[C@H](C)c1ccccc1
6.06 µM | 96 µM | 11.6 µM | 6.14 µM | 6.77 µM | 13.6 µM | 45.1% | COc1cc(Oc2cccc(Nc3ccccc3)c2)cc(OC)c1CNCCc1ccccc1
3.97 µM | 102 µM | 7.84 µM | 1.02 µM | 4.06 µM | 2.67 µM | 42.1% | COc1ccc(CCNCc2ccc(Oc3cccc(Nc4ccccc4)c3)cc2OC)cc1
2.12 µM | 72 µM | 3.65 µM | 1.19 µM | 2.32 µM | 3.4 µM | 67.4% | COc1ccccc1CCNCc1c(OC)cc(Oc2cccc(Nc3ccccc3)c2)cc1OC
1.02 µM | 69 µM | 6.23 µM | 1.25 µM | 1.12 µM | 0.98 µM | 75.1% | COc1ccc(CCNCc2c(OC)cc(Oc3cccc(Nc4ccccc4)c3)cc2OC)cc1
2.52 µM | 95 µM | 8.95 µM | 2.34 µM | 2.87 µM | 3.19 µM | 40.5% | COc1cc(Oc2cccc(Nc3ccccc3)c2)cc(OC)c1CNCCc1ccc(F)cc1
